Tcruzi prolif: inhibitors of T. cruzi proliferation; T. cruzi beta-gal in NIH3T3, GalScreen luminescence, 90 h; AID 624255; hit rate 5.9% among 77,000; inhibition, % at 8.34 µM;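 active means mean inhibition above about 93%, with at least 55% of replicates each passing it, limit read from the data, passing the limit was not always enough; inconclusive means only one of those two conditions holds; inactive means neither condition holds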
Pf Dd2 inh: blocks growth of Plasmodium falciparum Dd2 parasites | AID 1159554 | activity change, % at 10 µM | P. falciparum Dd2 growth, SYBR Green, 72 h; active compounds read low | hit rate 2.3% among 94,000; in the data active means activity change below about -80%; inconclusive means no clear call, values can overlap the other calls
GASC1 inh: blocks human GASC-1 (KDM4C) demethylase activity; Q9H3R0; GST-KDM4C 2-372, H3K9me3 peptide, LANCE TR-FRET; inhibition, % at 12.5 µM; hit rate 0.15% among 96,000; AID 720574;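 active means mean replicate inhibition above about 25%, with at least 55% of replicates also reaching it, limit read from the data, passing the limit was not always enough; inconclusive means only one of those two conditions met; inactive means neither condition met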
Target sequence (Q9H3R0 2-372 limits assumed): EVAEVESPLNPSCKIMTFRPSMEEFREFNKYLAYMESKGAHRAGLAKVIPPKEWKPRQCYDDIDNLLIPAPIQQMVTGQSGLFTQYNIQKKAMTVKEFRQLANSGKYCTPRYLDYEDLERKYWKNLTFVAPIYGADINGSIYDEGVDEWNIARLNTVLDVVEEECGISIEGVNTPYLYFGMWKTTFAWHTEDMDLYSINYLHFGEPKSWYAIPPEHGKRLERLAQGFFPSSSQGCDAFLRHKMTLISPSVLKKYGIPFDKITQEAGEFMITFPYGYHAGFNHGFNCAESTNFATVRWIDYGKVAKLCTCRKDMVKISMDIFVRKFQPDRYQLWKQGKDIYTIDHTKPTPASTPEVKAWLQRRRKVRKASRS
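System: N-terminal GST-fused human GASC-1 (KDM4C) fragment, residues 2-372; amount: enzyme final amount 10 nM; incubation: reaction 30 min RT, detection step 1 h RT; medium: HEPES buffer, pH 7.5, plus ascorbate; technique: LANCE TR-FRET, Eu antibody, ULight-streptavidin, EDTA, ex 340 nm, em 618/671 nm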
IDH1 mut inh: inhibitors of human IDH1 R132H; hit rate 0.18% among 70,000; IDH1 R132H reductase, diaphorase/resazurin fluorescence, 60 min; inhibition, % at 10 µM; O75874; in the data active means inhibition above about 34%; inconclusive means no clear call, values can overlap the other calls; inactive means below about 11%;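 further: 0% = DMSO and 100% = no enzyme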
An asterisk follows results filed as active; ? = inconclusive; nt = not tested or not shown. A selection: hits, their analogues and other compounds. The true share with any hit is near 5.9%.

SMILES	Tcruzi prolif	Pf Dd2 inh	GASC1 inh	IDH1 mut inh
COc1ccc(C#Cc2cccc(-c3nc(C(=O)Nc4ccc(-c5ccccc5)cc4)cc4c3[C@@H](CCO)N(S(=O)C(C)(C)C)C4)c2)cc1OC (stereo not given in full)	nt	-88.9*	-2.3	nt
Cc1ccc(S(=O)(=O)N(C)C[C@@H]2Oc3ccc(NC(=O)Cc4cn(C)c5ccccc45)cc3CC(=O)N([C@@H](C)CO)C[C@H]2C)cc1	47.7	-83.3*	-5.8	0.6
C/C=C/c1ccc2c(c1)[C@@H]1[C@@H](CCN1S(=O)(=O)c1ccc(C)cc1)[C@@H](CO)N2	22.4	-40.9	0.7	nt
C[C@@H]1CN([C@H](C)CO)C(=O)c2ccccc2-c2ccccc2CO[C@H]1CN(C)C(=O)Nc1cccc(C(F)(F)F)c1	75.3	-87.2*	-0.1	nt
Cc1cccc(NC(=O)CNS(=O)(=O)c2ccc(Br)cc2)c1	nt	nt	nt	-0.4
COc1ccc(S(=O)(=O)Nc2ccc3c(c2)C(=O)N([C@H](C)CO)C[C@@H](C)[C@H](CN(C)Cc2ccc(Cl)c(Cl)c2)OCCCC[C@H](C)O3)cc1	11.8	-84.3*	0.2	nt
Cc1ccc(S(=O)(=O)N(C)C[C@H]2OCCCC[C@H](C)Oc3ccc(NC(=O)c4ccccc4)cc3C(=O)N([C@@H](C)CO)C[C@H]2C)cc1	-40.3	-86.2*	0.3	nt
COc1cc(CCC(=O)N2CCC=CC2=O)cc(OC)c1OC	nt	nt	nt	-0.3
Cc1ccc(SCc2[nH]n(-c3nc4ccccc4s3)c(=O)c2C=NCc2ccco2)cc1	nt	nt	nt	-1.0
COc1ccc(CN(C)C[C@@H]2Oc3ccc(NC(=O)CCCCCC(=O)Nc4ccccc4N)cc3CC(=O)N([C@H](C)CO)C[C@@H]2C)cc1	nt	-84.7*	-1.1	0.3
Cc1c(C(=O)N(C)C)sc2[nH]c(=O)n(-c3ccccc3C(F)(F)F)c(=O)c12	nt	nt	nt	1.9
C[C@@H]1CN([C@@H](C)CO)C(=O)Cc2cc(NS(=O)(=O)c3ccccc3)ccc2O[C@@H]1CN(C)Cc1ccc(C(=O)Nc2ccccc2N)cc1	41.9	-88.3*	-1.8	0.2
COc1ccc(C2C(C#N)=C(N)Oc3n[nH]c(-c4ccccc4)c32)cc1CSc1ccccn1 (stereo not given)	nt	nt	nt	-0.6
COc1ccc(Br)cc1/C=N/NC(=O)c1ccc(C(=O)NO)cc1	nt	nt	nt	-0.2
CN(C)c1ccc2c(c1)[C@H]1C[C@H](CC(=O)N3CCCCC3)O[C@@H](CO)[C@H]1O2	nt	7.1	30.4*	nt
COc1ccc(-c2nc3ccccc3s2)cc1NC(=S)NC(=O)COc1ccc(C)cc1	nt	nt	nt	0.5
C[C@H](CO)N1C[C@H](C)[C@H](CN(C)Cc2ccc(C(=O)Nc3ccccc3N)cc2)Oc2ccc(NC(=O)C3CCCCC3)cc2CC1=O	84.3	-83.6*	14.4	-0.1
O=C(Nc1ccc(Cl)cc1)N1C[C@H]2[C@@H](c3ccccc31)[C@H](CO)N2CC1CCCC1	31.1	-34.9	-1.3	nt
C[C@@H]1CCCCO[C@H](CN(C)Cc2ccc(C(F)(F)F)cc2)[C@@H](C)CN([C@@H](C)CO)C(=O)c2cc(NC(=O)Nc3ccc4c(c3)OCO4)ccc2O1	78.2	-80.9*	-0.9	nt
CCC(=O)N1CC2(C1)CN(S(=O)(=O)c1ccccc1)[C@@H](CO)c1[nH]c3cc(OC)ccc3c12	nt	-92.9*	-0.6	nt
Cc1ccc(C)c(Cn2c(CCCO)nc3ccccc32)c1	nt	nt	nt	0.0
C[C@@H]1CN([C@@H](C)CO)C(=O)c2cccc(NC(=O)CCCCCC(=O)Nc3ccccc3N)c2O[C@H]1CN(C)CC1CCCCC1	nt	-88.9*	4.8	nt
C[C@@H]1CN([C@@H](C)CO)S(=O)(=O)c2ccc(Br)cc2O[C@@H]1CN(C)S(=O)(=O)c1ccc(F)cc1	33.9	-11.5	nt	0.5
COc1cccc(S(=O)(=O)N2CCC3(CC2)CN[C@@H](CO)c2[nH]c4cc(OC)ccc4c23)c1	nt	-92.3*	17.6	nt
COC(=O)Cc1c(C)c2cc(Cl)c(OC(C)C(C)=O)cc2oc1=O (stereo not given)	nt	nt	nt	0.1
SMILES	Tcruzi prolif	Pf Dd2 inh	GASC1 inh	IDH1 mut inh
COc1ccc(-c2ccccc2[C@H]2[C@@H](C#N)N(C(=O)NC(C)C)[C@H]2CO)cc1	nt	-87.2*	0.1	nt
CCCN(C)C[C@H]1OCCCC[C@H](C)Oc2ccc(NC(=O)Nc3cccc4ccccc34)cc2C(=O)N([C@@H](C)CO)C[C@H]1C	43.2	-91.2*	20.0	nt
CCC(=O)N1CC(=O)N2[C@@H](CO)[C@H](c3ccc(C#CCc4ccccc4)cc3)[C@@H]2C1	nt	-84.5*	2.8	nt
CC(C)NC(=O)N[C@H]1CC[C@H](CCNC(=O)C2CCC2)O[C@H]1CO	nt	2.0	26.5*	0.4
COc1cccc(-c2cnc3c(c2)C(=O)N([C@H](C)CO)C[C@H](C)[C@H](CN(C)Cc2ccccc2)O3)c1	15.6	-0.9	-1.2	-1.6
C=CCNC(=O)[C@H]1[C@@H]2C(=O)O[C@@H](c3ccccc3)[C@@H](c3ccccc3)N2[C@@H](c2ccc(OCCO)cc2)[C@]12C(=O)Nc1ccc(C#CCNC(N)=O)cc12	nt	nt	nt	0.3
COc1ccc(CN(C)C[C@@H]2Oc3ccc(NC(=O)Cc4cn(C)c5ccccc45)cc3C(=O)N([C@H](C)CO)C[C@@H]2C)cc1	39.3	-32.3	-0.1	-22.7
Cc1ccc(S(=O)(=O)N(C)C[C@@H]2Oc3cc(C4=CCCC4)ccc3S(=O)(=O)N([C@@H](C)CO)C[C@H]2C)cc1	nt	-60.8	-0.3	-0.4
COc1ccc(S(=O)(=O)Nc2ccc3c(c2)C(=O)N([C@H](C)CO)C[C@H](C)[C@@H](CN(C)S(=O)(=O)c2ccc(OC)cc2)O3)cc1	nt	-85.5*	1.6	1.3
CC(=O)N1CC[C@@H]2[C@@H](CO)Nc3ccc(C#Cc4ccccc4F)cc3[C@@H]21	81.4	-82.6*	-1.6	nt
O=C(NCC[C@H]1CC[C@H](NC(=O)c2cccnc2)[C@H](CO)O1)Nc1ccc(F)cc1	21.3	-16.1	64.8*	94.4*
CC1(C)CC[C@]2(C(=O)O)CC[C@]3(C)C(=CCC4[C@@]5(C)CC[C@H](O[C@@H]6O[C@H](C(=O)O)[C@@H](O[C@@H]7OC[C@@H](O)[C@H](O)[C@H]7O)[C@H](O)[C@H]6O)C(C)(C)C5CC[C@]43C)C2C1 (stereo not given in full)	nt	nt	nt	-0.2
COc1ccc(NC(=O)N2[C@@H]3CNC[C@H]2C3c2ccc(-c3ccc(OC)cc3)cc2)cc1 (stereo not given in full)	nt	-33.2	0.9	nt
O=C(CSc1nc2ccccc2c(=O)[nH]1)Nc1ccc(Br)c(Cl)c1	nt	nt	nt	0.1
